NS3 helicase inh: inhibitors of HCV NS3 helicase, primary screen, biochemical, Cy5 molecular beacon fluorescence; inhibition, % at 10.9 µM; NS3 helicase DNA unwinding; actives 0.56% (n = 290,000); Hepatitis C virus NS3 helicase;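 active = inhibition above the mean of all tested compounds plus 3 SD, set per campaign, cut at about 35% in these data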
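Assay system – hepatitis C virus NS3 helicase domain fragment enzyme · Buffer or medium – MOPS pH 6.5, MgCl2, DTT, Tween20, BSA · Reagent – Cy5/quencher beacon DNA duplex and ATP to start · Compound – single 10.9 µM dose · Timing – 1 h at 25 °C · Technique – Cy5 beacon fluorescence read at start and 1 h · Measure – % inhibition of unwinding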
IMP-1 inhibitor: IMP-1 metallo-beta-lactamase inhibitors, primary screen, biochemical, epi-absorbance readout, Pseudomonas aeruginosa enzyme. metallo-beta-lactamase IMP-1 (Pseudomonas aeruginosa). purified IMP-1, nitrocefin hydrolysis, epi-absorbance fluorescence. inhibition, % at 5.6 µM. actives 0.45% (n = 290,000);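 active = inhibition above the mean plus 3 SD of all compounds in the same screening run, cut at about 4.5% in these data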
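System: Purified recombinant IMP-1 metallo-beta-lactamase enzyme | Measured by: Fluorescence quenching readout, ex 480/em 530 nm | Replication: Singlicate | Incubation: 15 min preincubation plus 25 min reaction at 25 °C | Evaluation: Percent inhibition from optical density relative to buffer-blank wells | Benchmarks: DMSO with and without IMP-1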
DNA FID counter-1: compounds displacing fluorescent DNA intercalator, primary screen, artefact control for HCV NS3 helicase inhibitor project, biochemical, FID fluorescence. actives 0.17% (n = 290,000). DNA fluorescent intercalator displacement. inhibition, % at 7.9 µM. AID 1845, 2009;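 note: higher means more ethidium bromide displaced from hairpin DNA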
UBC9 SUMO inh: inhibitors of in vitro SUMOylation cascade, primary screen, biochemical, HTRF, uHTS | HTRF SUMOylation assay, SAE1/SAE2 + UBC9 | inhibition, % at 35 µM | actives 0.36% (n = 290,000) | AID 2006, 2009; in the data active = inhibition above about 50%, passing the limit was not always enough
Target sequence (P63279 whole entry, looked up): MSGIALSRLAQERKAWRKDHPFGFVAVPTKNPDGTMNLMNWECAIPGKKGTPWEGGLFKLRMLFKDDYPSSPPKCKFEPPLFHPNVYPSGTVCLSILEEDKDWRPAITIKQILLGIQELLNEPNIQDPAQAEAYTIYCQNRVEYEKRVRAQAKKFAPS
VIM-2 inhibitor: VIM-2 metallo-beta-lactamase inhibitors, primary screen, biochemical, epi-absorbance readout, Pseudomonas aeruginosa enzyme; purified VIM-2, nitrocefin hydrolysis, epi-absorbance fluorescence; inhibition, % at 5.6 µM; actives 0.89% (n = 290,000);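 active = inhibition above the mean of all tested compounds plus 3 SD, cutoff set per screening run, cut at about 7.5% in these data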;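 note: red hydrolysis product quenches plate fluorescence so inhibitors raise well fluorescence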
NS3 helicase cf: HCV NS3 helicase inhibitors, retest, confirmation, biochemical, Cy5 molecular beacon fluorescence, triplicate; shares compounds with NS3 helicase inh; NS3 helicase DNA unwinding; inhibition, % at 10.9 µM; actives 31% (n = 1,600);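 active = inhibition above the mean of all tested compounds plus 3 SD, cutoff set per campaign, cut at about 36% in these data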
DNA FID counter-2: compounds displacing fluorescent DNA intercalator, artefact control for HCV NS3 helicase inhibitor project, biochemical, FID fluorescence, triplicate; shares compounds with NS3 helicase inh; actives 4% (n = 1,600); inhibition, % at 7.9 µM; AID 1945, 2009; DNA fluorescent intercalator displacement;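 note: higher means more displacement of ethidium bromide from the DNA hairpin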
Large screens that a line does not name were inactive (follow-up assays come after a bar, where shown). Compounds with a hit are over-represented: about 2.1% of the library has one in this group of screens. Cut-off read from the data, not from the text of the source, unless noted: active = inhibition above about 37%; inactive = the rest.

CCOC(=O)c1ccc(NC(=O)c2cc(C)nn2-c2ccccc2)cc1	NS3 helicase inh 46 | NS3 helicase cf inactive | DNA FID counter-2 inactive
CCOC(=O)N1CCN(Cc2cc(=O)oc3cc4c(cc23)CCC4)CC1	none
Cc1[nH]n(-c2ccccc2)c(=O)c1C(C[N+](=O)[O-])c1ccc(Cl)cc1 (stereo not given)	none
Cc1ccc(N2CCN(S(=O)(=O)c3ccc4oc(=O)ccc4c3)CC2)cc1Cl	none
Cc1cccn2c(=O)c3cc(C(=O)NCc4ccco4)c(=N)n(C4CCCCC4)c3nc12	none
Cc1ccc(S(=O)(=O)Nc2cc(C(=O)O)ccc2N2CCCCC2)cc1	NS3 helicase inh 75 | NS3 helicase cf inactive | DNA FID counter-2 inactive
Cc1nn(CC(=O)Nc2ccccc2C(F)(F)F)c(=O)c2cccn12	none
N=c1c(S(=O)(=O)c2ccc(Cl)cc2)cc2c(=O)n3ccccc3nc2n1Cc1ccco1	NS3 helicase inh 45 (no result: UBC9 SUMO inh) | NS3 helicase cf 70 | DNA FID counter-2 48
CCCCN(CCCC)CCCNC(=O)Cn1cc2c(n1)-c1c(oc(C(=O)N3CCCC3)c1C)CC2	none (no result: UBC9 SUMO inh)
CC(=O)N1CCC(N(CCN2CCOCC2)C(=S)Nc2ccccc2C)CC1	none
Cc1ccc(C(=O)C2=C(O)C(=O)N(Cc3ccco3)C2c2cccc(Br)c2)o1 (stereo not given)	NS3 helicase inh 101 | NS3 helicase cf 92 | DNA FID counter-2 inactive
CCC(C)(C)NC(=O)c1cc(S(=O)(=O)N2CCCCC2)ccc1N1CCOCC1	none
Cc1[nH]c2ccccc2c1C(=O)CN1CCN(C/C=C/c2ccccc2)CC1	none
C(=N\Nc1nc(-c2ccccc2)cs1)/c1cccs1	none
COc1ccc(N(C(=O)c2cnccn2)C(C(=O)NCc2ccccc2)c2ccc(O)cc2)cc1 (stereo not given)	none
O=C1CCCC(=O)C1CS(=O)(=O)c1ccccc1	none
CCOC(=O)CC(=O)CSc1nc2c(c(-c3cccs3)c1C#N)CCC2	NS3 helicase inh 41 | NS3 helicase cf inactive | DNA FID counter-2 inactive
CN(C(=O)CSc1nnc(N)s1)C1CCCCC1	NS3 helicase inh 37 | NS3 helicase cf inactive | DNA FID counter-2 inactive
Cc1cc2oc(=O)cc(CN3CCCCC3C)c2cc1C (stereo not given)	NS3 helicase inh 36 | NS3 helicase cf inactive | DNA FID counter-2 inactive
O=C(CSc1nc2scc(-c3ccco3)c2c(=O)n1-c1ccccc1)NCC1CCCO1 (stereo not given)	NS3 helicase inh 86 | NS3 helicase cf inactive | DNA FID counter-2 inactive
CC(C)(C)c1cc(NS(=O)(=O)c2ccc(Br)s2)no1	none
Cc1ccc(/C(O)=C2/C(=O)C(=O)N(c3ccccn3)C2c2cccc([N+](=O)[O-])c2)cc1 (stereo not given)	NS3 helicase inh 48 | NS3 helicase cf inactive | DNA FID counter-2 inactive
COc1ccc(C(=O)NCCCn2ccnc2)cc1	none
CCOc1ccc2nc(Nc3nc(CSc4nnnn4-c4ccccc4)cc(=O)[nH]3)nc(C)c2c1	none
Cc1ccc(C(=O)C2=C(O)C(=O)N(Cc3cccnc3)C2c2ccc(Br)cc2)o1 (stereo not given)	NS3 helicase inh 40 | NS3 helicase cf inactive | DNA FID counter-2 inactive
Cc1cc(NC(=O)C2CC(=O)N(c3ccccc3C)C2)no1 (stereo not given)	NS3 helicase inh 36 | NS3 helicase cf inactive | DNA FID counter-2 inactive
CCn1cc(C(=O)O)c(=O)c2cc(F)c(N3CCN(C(=S)NC(=O)c4ccccc4Br)CC3)cc21	NS3 helicase inh 50 | NS3 helicase cf inactive | DNA FID counter-2 inactive
Cc1ccc(/C=C/C(=O)Nc2ncc(C)s2)o1	NS3 helicase inh 50 | NS3 helicase cf inactive | DNA FID counter-2 inactive

Screening data (PubChem BioAssay)
